ChEMBL document CHEMBL4184251, “Potentiation of the activity of β-lactam antibiotics by farnesol and its derivatives” (Bioorg Med Chem Lett, 2018)
Values after ≈ are worked out from the molar mass of the structure shown.

Columns and labels:
Type in all cases: functional
Staphylococcus aureus [1] = assay: Potentiation of oxacillin-induced antimicrobial activity against methicillin-resistant Staphylococcus aureus NRS123 at 256 ug/ml relative to oxacillin alone
Staphylococcus aureus [2] = assay: Potentiation of ampicillin-induced antimicrobial activity against methicillin-resistant Staphylococcus aureus NRS123 at 256 ug/ml relative to ampicillin alone
Staphylococcus aureus [3] = assay: Antimicrobial activity against methicillin-susceptible Staphylococcus aureus ATCC 29213 by micro-dilution method
Method in brief: (§1)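 Broth microdilution MIC in cation-adjusted Mueller-Hinton II medium supplemented with 1% Tween-80 (CAMHB-T), needed to disperse the farnesol-type compounds. Compounds tested from 2 to 2048 μg/mL.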

Staphylococcus aureus [4] = assay: Potentiation of ampicillin-induced antimicrobial activity against methicillin-susceptible Staphylococcus aureus ATCC 29213 at 256 ug/ml relative to ampicillin alone
Staphylococcus aureus [5] = assay: Potentiation of oxacillin-induced antimicrobial activity against methicillin-resistant Staphylococcus aureus NRS100 at 128 ug/ml by checkerboard assay
Method in brief: (§2)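 Checkerboard combination of oxacillin with the farnesol-type compound. Synergy scored by the fractional inhibitory concentration index (FICI).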

Staphylococcus aureus [6] = assay: Potentiation of oxacillin-induced antimicrobial activity against methicillin-resistant Staphylococcus aureus NRS70 at 128 ug/ml relative to oxacillin alone
Staphylococcus aureus [7] = assay: Antimicrobial activity against methicillin-resistant Staphylococcus aureus NRS70 by micro-dilution method; method in brief: as §1
Staphylococcus aureus [8] = assay: Antimicrobial activity against methicillin-resistant Staphylococcus aureus NRS100 by micro-dilution method; method in brief: as §1
Staphylococcus aureus [9] = assay: Potentiation of oxacillin-induced antimicrobial activity against methicillin-resistant Staphylococcus aureus NRS100 at 128 ug/ml (reference value: oxacillin alone MIC = >256 ug/ml)
Staphylococcus aureus [10] = assay: Potentiation of ampicillin-induced antimicrobial activity against methicillin-resistant Staphylococcus aureus NRS70 at 128 ug/ml relative to ampicillin alone
Staphylococcus aureus [11] = assay: Potentiation of oxacillin-induced antimicrobial activity against methicillin-resistant Staphylococcus aureus NRS70 at 128 ug/ml by checkerboard assay; method in brief: as §2
Staphylococcus aureus [12] = assay: Potentiation of ampicillin-induced antimicrobial activity against methicillin-susceptible Staphylococcus aureus ATCC 29213 at 256 ug/ml (reference value: ampicillin alone MIC = 0.5 ug/ml)
Staphylococcus aureus [13] = assay: Potentiation of oxacillin-induced antimicrobial activity against methicillin-susceptible Staphylococcus aureus ATCC 29213 at 256 ug/ml (reference value: oxacillin alone MIC = 0.4 ug/ml)
Staphylococcus aureus [14] = assay: Potentiation of ampicillin-induced antimicrobial activity against methicillin-resistant Staphylococcus aureus NRS123 at 256 ug/ml (reference value: ampicillin alone MIC = 12 ug/ml)
Staphylococcus aureus [15] = assay: Potentiation of oxacillin-induced antimicrobial activity against methicillin-resistant Staphylococcus aureus NRS70 at 128 ug/ml (reference value: oxacillin alone MIC = 32 ug/ml)
Staphylococcus aureus [16] = assay: Potentiation of ampicillin-induced antimicrobial activity against methicillin-resistant Staphylococcus aureus NRS100 at 128 ug/ml (reference value: ampicillin alone MIC = 16 ug/ml)
Staphylococcus aureus [17] = assay: Potentiation of oxacillin-induced antimicrobial activity against methicillin-susceptible Staphylococcus aureus ATCC 29213 at 256 ug/ml relative to oxacillin alone
Staphylococcus aureus [18] = assay: Potentiation of oxacillin-induced antimicrobial activity against methicillin-resistant Staphylococcus aureus NRS123 at 256 ug/ml (reference value: oxacillin alone MIC = 24 ug/ml)
Staphylococcus aureus [19] = assay: Antimicrobial activity against methicillin-resistant Staphylococcus aureus NRS123 by micro-dilution method; method in brief: as §1
Staphylococcus aureus [20] = assay: Potentiation of ampicillin-induced antimicrobial activity against methicillin-resistant Staphylococcus aureus NRS100 at 128 ug/ml relative to ampicillin alone
Staphylococcus aureus [21] = assay: Potentiation of ampicillin-induced antimicrobial activity against methicillin-resistant Staphylococcus aureus NRS70 at 128 ug/ml (reference value: ampicillin alone MIC = 16 ug/ml)

CC(C)=CCC/C(C)=C/CC/C(C)=C/CN
fold change (FC) (Staphylococcus aureus [1]): 32
fold change (FC) (Staphylococcus aureus [2]): 12
MIC (Staphylococcus aureus [3]): 512 µg/mL (≈ 2310 µM)
fold change (FC) (Staphylococcus aureus [4]): 2.5
fractional inhibitory concentration index (FICI) (Staphylococcus aureus [5]): 0.53 - 1.13
fold change (FC) (Staphylococcus aureus [6]): 1
MIC (Staphylococcus aureus [7]): 256 µg/mL (≈ 1160 µM)
MIC (Staphylococcus aureus [8]): 256 µg/mL (≈ 1160 µM)
MIC (Staphylococcus aureus [9]): > 256 µg/mL
fold change (FC) (Staphylococcus aureus [10]): 1
fractional inhibitory concentration index (FICI) (Staphylococcus aureus [11]): 0.53 - 1.13
MIC (Staphylococcus aureus [12]): 0.2 µg/mL
MIC (Staphylococcus aureus [13]): 0.5 µg/mL
MIC (Staphylococcus aureus [14]): 1 µg/mL
MIC (Staphylococcus aureus [15]): 32 µg/mL
MIC (Staphylococcus aureus [16]): 8 µg/mL
fold change (FC) (Staphylococcus aureus [17]): 0.8
MIC (Staphylococcus aureus [18]): 0.75 µg/mL
MIC (Staphylococcus aureus [19]): 512 µg/mL (≈ 2310 µM)
fold change (FC) (Staphylococcus aureus [20]): 2
MIC (Staphylococcus aureus [21]): 16 µg/mL
